Measured values reported in ChEMBL document CHEMBL1649480, “Farnesol-induced apoptosis in Candida albicans” (2009).
Activity calls are given as the source filed them. The calls are words filed in the database; no cut-off is given here.

Legend:
Candida albicans [1] = assay: Increase in MCA1 expression in Candida albicans SC5314 at 5 mM after 4 hrs by quantitative PCR analysis
Candida albicans [2] = assay: Upregulation of Coproporphyrinogen III oxidase expression in Candida albicans SC5314 at 40 uM after 24 hrs by MALDI-TOF MS; format: functional, organism-based
Summary of the method: (§1)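 Overnight YNB-glucose SC5314 culture, PBS-washed, adjusted to OD600 0.1 and treated 24 h with 40 or 200 μM farnesol (methanol in controls). Proteomes were compared with untreated cells by 2D SDS-PAGE and MALDI-TOF MS, searched against NCBI nonredundant database. Spots were counted as changed at ≥1.5-fold in three independent experiments.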

Candida albicans [3] = assay: Upregulation of Heat shock protein 70 expression in Candida albicans SC5314 at 40 uM after 24 hrs by MALDI-TOF MS; format: functional, organism-based
Summary of the method: as §1

Candida albicans [4] = assay: Downregulation of Glyceraldehyde-3-phosphate dehydrogenase expression in Candida albicans SC5314 at 200 uM after 24 hrs by MALDI-TOF MS; format: functional, organism-based
Summary of the method: as §1

Candida albicans [5] = assay: Upregulation of Putative Rho protein GDP dissociation factor expression in Candida albicans SC5314 at 200 uM after 24 hrs by MALDI-TOF MS; format: functional, organism-based
Summary of the method: (§2)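 SC5314 grown overnight at 30°C, 120 rpm, in yeast nitrogen base (pH 7.0) with 50 mM glucose. Cells were washed in PBS and adjusted to OD600 0.1, then treated 24 h with farnesol from a methanol dilution; controls received methanol. Proteomes of treated and untreated cells were compared by 2-D SDS-PAGE and MALDI-TOF MS, with ProFound searches of the NCBI nonredundant database. Spots changed at least 1.5-fold in three independent experiments were counted.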

Candida albicans [6] = assay: Upregulation of Mitochondrial 2-enoyl thioester reductase expression in Candida albicans SC5314 at 200 uM after 24 hrs by MALDI-TOF MS; format: functional, organism-based
Summary of the method: as §2

Candida albicans [7] = assay: Upregulation of Coproporphyrinogen III oxidase expression in Candida albicans SC5314 at 200 uM after 24 hrs by MALDI-TOF MS; format: functional, organism-based
Summary of the method: as §1

Candida albicans [8] = assay: Induction of ROS accumulation in mitochondria of Candida albicans SC5314 at 200 uM after 3 hrs by Fluorescence analysis; format: functional
Summary of the method: (§3)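 Cells were exposed 3 h to 40, 100 or 200 μM farnesol, with methanol control and H2O2 positive control. Washed cells were stained 30 min in the dark with a mix of dichlorodihydrofluorescein diacetate, propidium iodide and calcofluor white, then washed and viewed by confocal microscopy. % green (ROS) cells of all cells was scored, with red (necrotic) cells scored separately.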

Candida albicans [9] = assay: Downregulation of G-beta-like protein expression in Candida albicans SC5314 at 40 uM after 24 hrs by MALDI-TOF MS; format: functional, organism-based
Summary of the method: as §1

Candida albicans [10] = assay: Upregulation of Phosphoglycerate mutase expression in Candida albicans SC5314 at 200 uM after 24 hrs by MALDI-TOF MS; format: functional, organism-based
Summary of the method: as §2

Candida albicans [11] = assay: Antiproliferative activity against Candida albicans SC5314 assessed as cell killing after 24 hrs by MTS assay; format: functional
Summary of the method: (§4)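 SC5314 grown overnight in YNB (pH 7.0) with 50 mM glucose at 30°C, 120 rpm, washed in PBS. Suspensions at 1 × 10⁷ cells/ml exposed to farnesol at final 0, 10, 40, 100, 200, 300 μM for 24 h at 30°C with shaking, with methanol vehicle controls. MTS reagent added for 4 h at 37°C, A490 read, and % killed cells calculated.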

Candida albicans [12] = assay: Induction of ROS accumulation in mitochondria of Candida albicans SC5314 at 40 uM after 3 hrs by Fluorescence analysis; format: functional
Summary of the method: as §3

Candida albicans [13] = assay: Increase in MCA1 expression in Candida albicans SC5314 at 100 uM after 4 hrs by quantitative PCR analysis; format: functional, organism-based
Summary of the method: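 Log-phase SC5314 exposed 4 h to farnesol (methanol vehicle control). cDNA diluted 1:20 and run in SYBR green real-time PCR: 15 min 95°C, then 35 cycles of 95°C 1 min, 58°C 30 s, 72°C 30 s, with a melt curve check. MCA1 level was calculated by 2^−ΔΔCT against ACT1 and RPP2B reference genes.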

Candida albicans [14] = assay: Antiproliferative activity against Candida albicans SC5314 assessed as cell killing at 10 uM after 24 hrs by MTS assay; format: functional
Summary of the method: as §4

With `CC(C)=CCC/C(C)=C/CC/C(C)=C/CO` [FARNESOL] the Activity (Candida albicans [1]) was “Active”, the Activity (Candida albicans [2]) was “Active” and the Activity (Candida albicans [3]) was “Active”. For the same compound, the Activity (Candida albicans [4]) was “Active”, the Activity (Candida albicans [5]) was “Active” and the Activity (Candida albicans [6]) was “Active”. The Activity (Candida albicans [7]) was “Active”, the Activity (Candida albicans [8]) was 65% and the Activity (Candida albicans [9]) was “Active”. The Activity (Candida albicans [10]) was “Active”, the Activity (Candida albicans [11]) was 60% and the Activity (Candida albicans [12]) was 26%. The Activity (Candida albicans [13]) was “inactive” and the Activity (Candida albicans [14]) was under 10%.
